Key:
[1] = target: T1, Sterol O-acyltransferase, Soat (Rattus norvegicus) (UniProt Q7TQM4+O70536); experiment: Effective dose to reduce plasma total cholesterol level by 50% of the control value in cholesterol fed rats; format: functional
Method in brief: (§1)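 Cholesterol-fed rats given compound orally as a dietary admixture in a cholesterol-enriched diet. Plasma total cholesterol compared with control and reported as percent reduction at the dose, or as ED50, the dose reducing plasma total cholesterol by 50% of the control value.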

[2] = system: Rattus norvegicus; experiment: Compound was evaluated for percent reduction in total cholesterol level at >0.1 mg/kg; format: functional; method in brief: as §1
[3] = target: O-acyltransferase (Oryctolagus cuniculus, UniProt G1SFD9); experiment: In vitro inhibitory activity against Acyl coenzyme A:cholesterol acyltransferase (ACAT) in rabbit intestinal microsomes; set-up: species or system Intestine
Method in brief: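 Enzyme source was mucosal microsomes from small intestine of cholesterol-fed rabbits, incubated with [1-¹⁴C]oleoyl-CoA (Heider method, minor modifications).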

[4] = target: T1, Sterol O-acyltransferase, Soat (Rattus norvegicus); experiment: Percentage reduction in total cholesterol level at <1 mg/kg; format: functional, organism-based; method in brief: as §1
[5] = target: T1, Sterol O-acyltransferase, Soat (Rattus norvegicus); experiment: Percentage reduction in total cholesterol level at >1 mg/kg; format: functional, organism-based; method in brief: as §1
[6] = system: Rattus norvegicus; experiment: Compound was evaluated for percent reduction in total cholesterol level at <0.32 mg/kg; format: functional; method in brief: as §1

Sequence of O-acyltransferase (G1SFD9 1-524): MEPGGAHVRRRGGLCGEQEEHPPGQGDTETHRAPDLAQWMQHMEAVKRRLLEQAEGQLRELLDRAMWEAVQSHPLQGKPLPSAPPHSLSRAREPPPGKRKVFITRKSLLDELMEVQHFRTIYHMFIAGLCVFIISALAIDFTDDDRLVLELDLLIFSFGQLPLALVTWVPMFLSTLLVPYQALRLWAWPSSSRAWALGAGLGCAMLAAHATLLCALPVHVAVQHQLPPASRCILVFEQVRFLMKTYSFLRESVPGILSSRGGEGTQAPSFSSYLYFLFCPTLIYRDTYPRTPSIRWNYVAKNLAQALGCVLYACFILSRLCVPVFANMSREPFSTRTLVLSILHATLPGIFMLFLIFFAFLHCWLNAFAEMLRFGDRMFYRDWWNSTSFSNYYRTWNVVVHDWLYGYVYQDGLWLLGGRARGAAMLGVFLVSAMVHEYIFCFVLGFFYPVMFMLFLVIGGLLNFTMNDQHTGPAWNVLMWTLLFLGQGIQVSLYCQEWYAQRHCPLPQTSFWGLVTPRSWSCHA

## CSc1cc(C)nc(SC)c1NC(=O)N(Cc1ccccc1)Cc1ccc(-c2cnn(C)c2)cc1
[1]
  ED50: > 0.1 mg/kg
[2]
  Reduction: 29%

## Cc1cc(C)c(NC(=O)N(Cc2ccc(-c3ccnn3C)cc2)C2CCCCCC2)c(C)c1
[3]
  IC50: 24 nM
[1]
  ED50: < 1 mg/kg
[4]
  Reduction: 64%

## Cc1cc(C)c(NC(=O)N(Cc2cccc(-c3cn[nH]c3)c2)C2CCCCCC2)c(C)c1
[3]
  IC50: 38 nM
[1]
  ED50: 0.19 mg/kg

## Cc1cc(C)c(NC(=O)N(Cc2cccc(-c3cc[nH]n3)c2)C2CCCCC2)c(C)c1
[3]
  IC50: 39 nM
[1]
  ED50: 0.12 mg/kg

## CSc1cc(C)nc(SC)c1NC(=O)N(Cc1ccccc1)Cc1cccc(-c2ccn(C)n2)c1
[3]
  IC50: 73 nM
[1]
  ED50: < 1 mg/kg
[4]
  Reduction: 77%

## Cc1cc(C)c(NC(=O)N(Cc2ccccc2)Cc2cccc(-c3cc[nH]n3)c2)c(C)c1
[3]
  IC50: 21 nM
[5]
  Reduction: 36%
[1]
  ED50: > 1 mg/kg

## Cc1cc(C)c(NC(=O)N(Cc2ccc(-c3ccccc3)s2)C2CCCCCC2)c(C)c1
[3]
  IC50: 46 nM
[1]
  ED50: < 1 mg/kg
[4]
  Reduction: 60%

## Cc1cc(C)c(NC(=O)N(Cc2cccc(-c3cc[nH]n3)c2)C2CCCC2)c(C)c1
[3]
  IC50: 22 nM
[1]
  ED50: < 1 mg/kg
[4]
  Reduction: 76%

## Cc1cc(C)c(NC(=O)N(Cc2ccc(-c3ccccc3)o2)C2CCCCCC2)c(C)c1
[3]
  IC50: 44 nM
[1]
  ED50: < 1 mg/kg
[4]
  Reduction: 68%

## CSc1cc(C)nc(SC)c1NC(=O)N(Cc1ccccc1)Cc1ccc(-c2ccnn2C)cc1
[3]
  IC50: 27 nM
[6]
  Reduction: 86%
[1]
  ED50: < 0.32 mg/kg

## CCCCCCCN(Cc1ccc(CC(C)(C)C)cc1)C(=O)Nc1ccc(F)cc1F
[1]
  ED50: 5 mg/kg

## Cc1cc(C)c(NC(=O)N(Cc2cccc(-c3nnn(C)n3)c2)C2CCCCCC2)c(C)c1
[3]
  IC50: 100 nM
[1]
  ED50: < 1 mg/kg
[4]
  Reduction: 84%

## Cc1cc(C)c(NC(=O)N(Cc2cc(-c3ccccc3)on2)C2CCCCCC2)c(C)c1
[3]
  IC50: 61 nM
[5]
  Reduction: 28%
[1]
  ED50: > 1 mg/kg

## Cc1cc(C)c(NC(=O)N(Cc2ccc(-c3ccccc3)nc2)C2CCCCCC2)c(C)c1
[3]
  IC50: 260 nM

## O=C(Nc1c(F)cc(F)cc1F)N(Cc1ccc(-c2cccs2)cc1)C1CCCCCC1
[3]
  IC50: 18 nM
[5]
  Reduction: 33%
[1]
  ED50: > 1 mg/kg

## Cc1cc(C)c(NC(=O)N(Cc2ccc(-c3cccnc3)cc2)C2CCCCCC2)c(C)c1
[3]
  IC50: 130 nM
[1]
  ED50: 0.58 mg/kg

## Cc1cc(C)c(NC(=O)N(Cc2ccc(N3CCN(C)CC3)cc2)C2CCCCCC2)c(C)c1
[3]
  IC50: 57 nM
[5]
  Reduction: 23%
[1]
  ED50: > 1 mg/kg

## Cc1cc(C)c(NC(=O)N(Cc2cccc(-c3ccn(C)n3)c2)C2CCCCCC2)c(C)c1
[3]
  IC50: 42 nM
[1]
  ED50: < 1 mg/kg
[4]
  Reduction: 78%

## Cc1cc(C)c(NC(=O)N(Cc2cccc(-c3nnnn3C)c2)C2CCCCCC2)c(C)c1
[5]
  Reduction: 26%
[1]
  ED50: > 1 mg/kg

## Cc1cc(C)c(NC(=O)N(Cc2ccc(-c3cn[nH]c3)cc2)C2CCCCCC2)c(C)c1
[3]
  IC50: 270 nM
[5]
  Reduction: 8%
[1]
  ED50: > 1 mg/kg

## Cc1cc(C)c(NC(=O)N(Cc2ccc(-n3cccc3)cc2)C2CCCCCC2)c(C)c1
[3]
  IC50: 28 nM
[1]
  ED50: < 1 mg/kg
[4]
  Reduction: 51%

## O=C(Nc1c(F)cc(F)cc1F)N(Cc1ccccc1)Cc1cccc(-c2cc[nH]n2)c1
[3]
  IC50: 14 nM
[1]
  ED50: 0.096 mg/kg

## O=C(Nc1c(F)cc(F)cc1F)N(Cc1ccc(F)cc1)Cc1cccc(-c2cc[nH]n2)c1
[6]
  Reduction: 64%
[1]
  ED50: < 0.32 mg/kg

## CSc1cc(C)nc(SC)c1NC(=O)N(Cc1ccccc1)Cc1ccc(-c2cc[nH]n2)cc1
[3]
  IC50: 55 nM
[6]
  Reduction: 58%
[1]
  ED50: < 0.32 mg/kg

## CSc1cc(C)nc(SC)c1NC(=O)N(Cc1ccccc1)Cc1cccc(-c2cc[nH]n2)c1
[3]
  IC50: 99 nM
[1]
  ED50: 0.046 mg/kg

## CSc1cc(C)nc(SC)c1NC(=O)N(Cc1cccc(-c2cnn(C)c2)c1)C1CCCCCC1
[1]
  ED50: > 0.1 mg/kg
[2]
  Reduction: 44%

## Cc1cc(C)c(NC(=O)N(Cc2ccc(-c3ccccn3)cc2)C2CCCCCC2)c(C)c1
[3]
  IC50: 33 nM
[5]
  Reduction: 46%
[1]
  ED50: > 1 mg/kg

## Cc1cc(C)c(NC(=O)N(Cc2cc(-c3ccccc3)cs2)C2CCCCCC2)c(C)c1
[3]
  IC50: 36 nM
[1]
  ED50: < 1 mg/kg
[4]
  Reduction: 69%

## CSc1cc(C)nc(SC)c1NC(=O)N(Cc1ccc(F)cc1)Cc1cccc(-c2cc[nH]n2)c1
[3]
  IC50: 250 nM
[1]
  ED50: < 0.1 mg/kg

## O=C(Nc1c(F)cc(F)cc1F)N(Cc1ccc(-c2ccccn2)cc1)C1CCCCCC1
[3]
  IC50: 25 nM
[5]
  Reduction: 30%
[1]
  ED50: > 1 mg/kg

## Cc1cc(C)c(NC(=O)N(Cc2cccc(-c3nn[nH]n3)c2)C2CCCCCC2)c(C)c1
[3]
  IC50: > 1000 nM

## Cc1cc(C)c(NC(=O)N(Cc2ccc(-c3cnco3)cc2)C2CCCCCC2)c(C)c1
[3]
  IC50: 200 nM
[5]
  Reduction: 13%
[1]
  ED50: > 1 mg/kg

## Cc1cc(C)c(NC(=O)N(Cc2cccc(-c3c[nH]cn3)c2)C2CCCCCC2)c(C)c1
[1]
  ED50: < 1 mg/kg
[4]
  Reduction: 84%

## Cc1cc(C)c(NC(=O)N(Cc2cccc(-c3cnn(C)c3)c2)C2CCCCCC2)c(C)c1
[3]
  IC50: 44 nM
[1]
  ED50: < 1 mg/kg
[4]
  Reduction: 74%

## Cc1cc(C)c(NC(=O)N(Cc2ccc(-c3cccs3)cc2)C2CCCCCC2)c(C)c1
[3]
  IC50: 22 nM
[1]
  ED50: 0.28 mg/kg

## Cc1cc(C)c(NC(=O)N(Cc2cccc(-c3ccnn3C)c2)C2CCCCCC2)c(C)c1
[3]
  IC50: 35 nM
[5]
  Reduction: 34%
[1]
  ED50: > 1 mg/kg

## CSc1cc(C)nc(SC)c1NC(=O)N(Cc1ccc(-c2cc[nH]n2)cc1)C1CCCCCC1
[3]
  IC50: 100 nM
[6]
  Reduction: 77%
[1]
  ED50: < 0.32 mg/kg

## CSc1cc(C)nc(SC)c1NC(=O)N(Cc1ccc(Oc2ccc(F)cc2)cc1)C1CCCCCC1
[3]
  IC50: 30 nM
[1]
  ED50: 0.034 mg/kg

## Cc1cc(C)c(NC(=O)N(Cc2ccc(-n3ccnn3)cc2)C2CCCCCC2)c(C)c1
[3]
  IC50: 42 nM
[5]
  Reduction: 19%
[1]
  ED50: > 1 mg/kg

## CSc1cc(C)nc(SC)c1NC(=O)N(Cc1ccccc1)Cc1cccc(-c2ccnn2C)c1
[3]
  IC50: 28 nM
[1]
  ED50: < 1 mg/kg
[4]
  Reduction: 88%

## Cc1cc(C)c(NC(=O)N(Cc2ccc(-n3cncn3)cc2)C2CCCCCC2)c(C)c1
[3]
  IC50: 26 nM
[5]
  Reduction: 19%
[1]
  ED50: > 1 mg/kg

## O=C(Nc1c(F)cc(F)cc1F)N(Cc1ccc(-n2cccc2)cc1)C1CCCCCC1
[3]
  IC50: 27 nM
[5]
  Reduction: 21%
[1]
  ED50: > 1 mg/kg

## CN(C)c1ccc(CN(Cc2cccc(-c3cc[nH]n3)c2)C(=O)Nc2c(F)cc(F)cc2F)cc1
[3]
  IC50: 12 nM
[6]
  Reduction: 68%
[1]
  ED50: < 0.32 mg/kg

## Cc1cc(C)c(NC(=O)N(Cc2ccc(-c3cc[nH]n3)cc2)C2CCCCCC2)c(C)c1
[3]
  IC50: 52 nM
[5]
  Reduction: 17%
[1]
  ED50: > 1 mg/kg

## Cc1cc(C)c(NC(=O)N(Cc2cccc(-n3cccc3)c2)C2CCCCCC2)c(C)c1
[3]
  IC50: 20 nM
[1]
  ED50: 0.17 mg/kg

## Cc1cc(C)c(NC(=O)N(Cc2ccc(-n3ccnc3)cc2)C2CCCCCC2)c(C)c1
[3]
  IC50: 47 nM
[5]
  Reduction: 26%
[1]
  ED50: > 1 mg/kg

## Cc1cc(C)c(NC(=O)N(Cc2ccc(-n3nccn3)cc2)C2CCCCCC2)c(C)c1
[3]
  IC50: 130 nM
[5]
  Reduction: 11%
[1]
  ED50: > 1 mg/kg

## Cc1cc(C)c(NC(=O)N(Cc2cc(-c3ccccc3)[nH]n2)C2CCCCCC2)c(C)c1
[3]
  IC50: 520 nM

## CSc1cc(C)nc(SC)c1NC(=O)N(Cc1ccc(N(C)C)cc1)Cc1cccc(-c2cc[nH]n2)c1
[3]
  IC50: 72 nM
[1]
  ED50: < 0.1 mg/kg

## Cc1cc(C)c(NC(=O)N(Cc2ccc(-c3cnn(C)c3)cc2)C2CCCCCC2)c(C)c1
[3]
  IC50: 47 nM
[1]
  ED50: 0.31 mg/kg

## COc1ccc(CN(Cc2cccc(-c3cc[nH]n3)c2)C(=O)Nc2c(SC)cc(C)nc2SC)cc1
[3]
  IC50: 200 nM
[1]
  ED50: < 0.1 mg/kg

## Cc1cc(C)c(NC(=O)N(Cc2ccc(-c3n[nH]c(C)n3)cc2)C2CCCCCC2)c(C)c1
[3]
  IC50: 120 nM
[5]
  Reduction: 17%
[1]
  ED50: > 1 mg/kg

## Cc1cc(C)c(NC(=O)N(Cc2ccc(-c3ccsc3)cc2)C2CCCCCC2)c(C)c1
[3]
  IC50: 19 nM
[1]
  ED50: 0.51 mg/kg

## Cc1cc(C)c(NC(=O)N(Cc2cccc(-c3csc(C)n3)c2)C2CCCCCC2)c(C)c1
[3]
  IC50: 180 nM

Reference: ChEMBL document CHEMBL1131624, “Inhibitors of acyl-CoA:cholesterol O-acyltransferase. 2. Identification and structure-activity relationships of a novel series of N-alkyl-N-(heteroaryl-substituted benzyl)-N'-arylureas” (J Med Chem, 1998)
